Screening results as filed in PubChem.
Compounds with a hit are over-represented: about 2.2% of the library has one in this group of screens.
NR2E3 ag-1: activates human NR2E3 receptor | 360,000 tested, 0.35% active | Q9Y5X4 | inhibition of corepressor binding, % at 3.98 µM | CHO-S Gal4-NCOR/VP16-NR2E3 two-hybrid, luciferase;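 active = inhibition above the mean of all tested compounds plus 3 SD, cut at about 70% in these data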;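 note: 0% = DMSO with NR2E3 transfected cells and 100% = cells lacking NR2E3 construct; higher means lower luciferase signal from less NR2E3 corepressor binding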
Target sequence (Q9Y5X4 whole entry, looked up, the tested form may be a part): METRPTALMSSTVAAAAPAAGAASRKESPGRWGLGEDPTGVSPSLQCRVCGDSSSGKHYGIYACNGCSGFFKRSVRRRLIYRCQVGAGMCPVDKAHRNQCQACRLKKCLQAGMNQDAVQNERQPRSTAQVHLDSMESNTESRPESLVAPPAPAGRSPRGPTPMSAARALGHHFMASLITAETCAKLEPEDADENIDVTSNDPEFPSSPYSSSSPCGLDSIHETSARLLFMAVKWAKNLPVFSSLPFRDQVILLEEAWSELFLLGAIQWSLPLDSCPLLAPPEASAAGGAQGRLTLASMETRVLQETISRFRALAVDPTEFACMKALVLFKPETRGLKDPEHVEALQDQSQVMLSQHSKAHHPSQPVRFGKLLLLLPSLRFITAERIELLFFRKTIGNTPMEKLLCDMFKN
miR122 inh: blocks miR-122 activity in Huh7 sensor cells; Huh7 miR-122 Renilla luciferase sensor, 48 h; neutral wells = 0, positive control = 100; activation (reporter increase), % at 12.5 µM; 340,000 tested, 0.3% active;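 active = mean replicate activation score at least 90 and every replicate individually at or above 90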;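 note: higher luciferase means less miR-122 activity so hits act as miR-122 inhibitors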
Jurkat NFkB inh: inhibitors of the PMA/ionomycin-induced NF-kB reporter in Jurkat cells; PMA/ionomycin-induced NF-kB luciferase reporter, luminescence; inhibition, % at 4 µM; 330,000 tested, 0.53% active; AID 435003; in the data active = inhibition above about 50%
NR2E3 ag-2: activates human photoreceptor nuclear receptor NR2E3. Q9Y5X4. GST-NR2E3/biotin-RetCOR TR-FRET, 1536-well. inhibition of corepressor binding, % at 4.78 µM. 320,000 tested, 0.12% active;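 active = percent inhibition above the cutoff of mean plus 3 SD of all tested compounds, set per screening campaign, cut at about 20% in these data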;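 note: 0% = DMSO wells and 100% = biotin wells as full block of FRET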
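system = GST-tagged NR2E3 plus biotinylated RetCOR corepressor | input = 1.35 nM GST-NR2E3 | also added = 7 nM biotin-RetCOR | schedule = 5 h incubation at 4 °C | measured by = TR-FRET with europium anti-GST and streptavidin-D2, 340 nm excitation | read-out = percent loss of FRET ratio relative to control wells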
FGF22 binding: FGF22 (human) thermal shift binding; Q9HCT0; recombinant FGF22 thermal shift, SYPRO orange fluorescence; percent of sucrose octasulfate shift, DMSO zero; activity (Tm shift, normalised), % at 9.99 µM; 340,000 tested, 1.5% active; AID 651658;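 active = mean Tm shift, scaled 0 neutral to 100 positive control, at about 1.3% or above, every replicate too, limit read from the data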
Target sequence (Q9HCT0 whole entry, looked up): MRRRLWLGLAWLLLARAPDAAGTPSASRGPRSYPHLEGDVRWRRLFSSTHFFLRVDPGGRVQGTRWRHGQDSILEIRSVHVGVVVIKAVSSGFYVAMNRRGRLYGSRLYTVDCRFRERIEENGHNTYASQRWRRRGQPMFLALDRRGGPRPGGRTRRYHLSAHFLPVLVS
697 NFkB inh: inhibitors of the PMA/ionomycin-induced NF-kB reporter in 697 B cells. inhibition, % at 4 µM. 330,000 tested, 0.33% active. 697 B-cell NF-kB luciferase reporter, 16 h. AID 435022; in the data active = inhibition above about 35%
Active calls of the source: *; nt = no result given; [ ] = dose if it differs, or a comment.

SMILES | NR2E3 ag-1 | miR122 inh | Jurkat NFkB inh | NR2E3 ag-2 | FGF22 binding | 697 NFkB inh
Cc1cc(C)n2nc(C)c(Br)c2n1 | -39 | 2 | -4 | -2 | 44* | -20
CN(C)Cc1c(O)ccc2c(-c3ccccc3)cc(=O)oc12 | -8 | nt | -3 | -1 | 43* | -8
O=c1cccc2n1Cc1cc3ccccc3nc1-2 | -79 | 1 | -91 | 5 | 44* | -87
CC(C)(C)C(O)CN1CCCC1 (configuration not stated) | -4 | -10 | -2 | 0 | 44* | 9
CCOc1ccc(NC(=O)CN(C)C(=O)c2cc([N+](=O)[O-])ccc2N2CCCCC2)cc1OCC | 7 | -4 | -17 | 6 | -1 | -11
COc1ccc(N(C)C(=O)Cc2c(C(=O)O)[nH]c3ccccc23)c(OC)c1 | 16 | nt | -2 | 2 | 44* | -1
Cc1ccc(S(=O)(=O)N[C@@H]2CC[C@H](CCNC(=O)CN3CCOCC3)O[C@H]2CO)cc1 | nt | nt | nt | nt | 0 | nt
C[C@H](CO)N1C[C@H](C)[C@@H](CN(C)Cc2ccc3c(c2)OCO3)OCCCC[C@H](C)Oc2ccc(NC(=O)NC3CCCCC3)cc2C1=O | nt | 19[16.7 µM] | nt | nt | 0 | nt
Cc1ccc(-n2c(-c3nn(C)cc3Cl)n[nH]c2=S)cc1 | -27 | nt | 8 | 3 | nt | 5
COc1ccc2c3c(n(C)c2c1)[C@H](CO)N(C(=O)C1CCC1)CC31CN(Cc2cccc(F)c2)C1 | nt | nt | nt | nt | 0 | nt
CC(=O)Nc1ccc(NC(=O)C2CC(=O)Nc3nc4ccccc4n32)cc1 (configuration not stated) | -3 | -4 | 8 | 1 | 0 | -20
CCn1c(=O)c2cc(S(=O)(=O)NC3CCCCC3)ccc2n(CC)c1=O | 9 | 98* | -8 | 6 | nt | 6
COc1ccc(C(=O)O/N=C2\C(=O)N(C)c3ccccc32)cc1 | -25 | 1 | -5 | 0 | 0 | -9
CCOC(=O)C1(Cc2ccccc2C)CCCN(C(=O)c2cc(CC)nn2C)C1 (configuration not stated) | 4 | -1 | 1 | 2 | 43* | 4
O=S(=O)(c1cc(F)ccc1F)N1CCN(c2ccccn2)CC1 | -12 | -2 | 2 | -3 | 0 | 0
COc1cccc(NC(=O)C(=O)NCCCn2ccnc2)c1 | -53 | nt | -13 | 0 | 43* | 20
C[C@@H]1CN([C@H](C)CO)C(=O)c2cc(C#CC3CC3)cnc2O[C@@H]1CN(C)C(=O)Cc1ccccn1 | nt | 4[16.7 µM] | nt | nt | 0 | nt
Cc1c(C(=O)N2CCCCC2)oc2ccccc12 | -36 | -9 | -19 | nt | 43* | -16
Cc1ccc2c(c1)c1c3n2CCN(C(=O)CCl)C3CCC1 (configuration not stated) | 0 | nt | -2 | 4 | 0 | 11
CC1CN(C(=O)c2ccccc2Nc2ccc(SC(F)F)cc2)CC(C)O1 (configuration not stated) | -11 | -2 | 8 | 0 | 44* | 24
Cc1cccc(-c2cc(NCCc3cccnc3)n3nccc3n2)c1 | -28 | -2 | nt | nt | 43* | nt
COc1ccc(S(=O)(=O)Nc2ccc3c(c2)C(=O)N([C@H](C)CO)C[C@H](C)[C@@H](CN(C)S(=O)(=O)c2cccs2)OCCCC[C@@H](C)O3)cc1 | nt | -5[16.7 µM] | nt | nt | 0 | nt
O=C(O)CCCN1C(=O)c2ccc(C(=O)c3cccc([N+](=O)[O-])c3)cc2C1=O | -5 | -9 | -5 | 2 | 43* | 10
C/C(CC(=O)Nc1ccccn1)=N\NC(=O)c1ccccc1O | -12 | 262* | 1 | -5 | 0 | -38
CCOC(=O)N/N=C/c1c(F)cccc1F | -24 | 4 | -11 | 3 | nt | 2
SMILES | NR2E3 ag-1 | miR122 inh | Jurkat NFkB inh | NR2E3 ag-2 | FGF22 binding | 697 NFkB inh
COc1ccc(NS(=O)(=O)c2cc(NC(=O)COc3ccc(OC)cc3)ccc2N2CCOCC2)cc1 | -13 | 110* | 12 | nt | 0 | 5
O=C(O)c1cccc(Nc2nc(C(F)(F)F)nc3ccccc23)c1 | 3 | nt | -5 | -1 | 2.0* | 26
COCC(=O)Nc1ccc2c(c1)OC[C@@H](C)N(C(=O)CC1CC1)C[C@H](C)[C@@H](OC)CN(C)C2=O | nt | nt | nt | nt | 0 | nt
CCOc1ccc(N2C(=O)/C(=C\c3ccc(OC)c(O)c3)S(=O)(=O)C2c2cccc([N+](=O)[O-])c2)cc1 (configuration not stated) | -9 | nt | -4 | -1 | 0 | 7
O=C(C=Cc1cccnc1)c1ccccc1 | 4 | 0 | nt | nt | 0 | nt
CCOc1cc(C)c(S(=O)(=O)Nc2ccc(Cl)cn2)cc1C | 27 | 124* | -3 | 4 | nt | -6
CCCNC(=O)N1[C@H](CO)[C@@H]2c3ccccc3N(C(=O)Nc3ccc(F)cc3)C[C@@H]21 | nt | 4[16.7 µM] | nt | nt | -1 | nt
CCNC(=O)C1(C)CCCN(C(=O)c2cc3ccccc3s2)C1 (configuration not stated) | -14 | -5 | nt | nt | 0 | nt
Cn1c(-c2csc(-c3ccccc3)n2)n[nH]c1=S | -26 | -9 | -8 | 1 | 44* | -7
CCO/C=C1/C(=O)N(c2ccccc2OC)C(=O)c2ccccc21 | -3 | -4 | -18 | -3 | 0 | 17
CCC(=O)N1CCc2cc(Br)cc(S(=O)(=O)N3CCCC(C(=O)NC(C)(C)C)C3)c21 (configuration not stated) | -9 | 3 | 3 | 3 | 43* | -3
